Test system: MS2 coat protein
Assay: apparent Kd, MS2 coat protein; higher = weaker binding; RNA-MaP array
Outline: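 Fluorescently labeled MS2 coat protein, from 1.5 nM to 3 μM, was incubated at room temperature with designed RNAs transcribed on an Illumina sequencing chip from sequenced DNA templates. Times ran from 0.8–1.5 h at the lowest concentrations to 10–20 min at the highest, in Tris-HCl pH 7.5 buffer with KCl, MgCl2, BSA, DTT, tRNA and Tween20, with or without input ligand. Each apparent Kd is the median of per-cluster binding-curve fits, and designs with fewer than 10 measured clusters were excluded.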

[1] = designed as: OFF switch for flavin mononucleotide, no ligand
[2] = ligand present: flavin mononucleotide, designed as: OFF switch for flavin mononucleotide
[3] = designed as: ON switch for flavin mononucleotide, no ligand
[4] = ligand present: flavin mononucleotide, designed as: ON switch for flavin mononucleotide
[5] = designed as: ON switch for tryptophan, no ligand
[6] = ligand present: tryptophan, designed as: ON switch for tryptophan

Sequence | apparent Kd [1] [nM] | apparent Kd [2] [nM] | apparent Kd [3] [nM] | apparent Kd [4] [nM] | also measured
AUCGCGACAGGAUAUACAUGAGGAUCACCCAUGUUGAUGAGCGAGCAUCGGACUGAGAGUAGAAGGGUCGGCUC | 9.26 | 9.04 |  |  | 
AUCGUGCCAAGAGGAUAUCACCAUUCAAUACCCACAUGAGGAUCACCCAUGUAUGCAGUGUUCCGUGAGAAGGCUUGCAUACCA |  |  | 113 | 19.4 | 
AUGUAGUCGGUAGGAUAUACGAGUCUGAUAACAGUAGAAGGACCGAGUACGGCUCCGCAGUACAUGAGGAUCACCCAUGUGAUC |  |  | 533 | 286 | 
AUGUCGCAAUGGAAAAGACAUGAGGAUCACCCAUGUCAGCGUAGAAGGACCUUGUCGACUAAUGGGUAGGAUAUACGAGAAUCC |  |  | 6.79 | 7.2 | 
AUGUGUAUUGAAGGAUAUGAAGCCGGCAUAAAAUCAGAAGGUCAACUAAUUACACAUGAGGAUCACCCAUGUGAUGACAUGCUU | 17.2 | 24.8 |  |  | 
AUUCGAACGGUCAGGAUAUGCGGAAAGACAUCGCAGCAGAAGGGACAUGAGGAUCACCCAUGUAAAGGGCACAA | 36.1 | 182 |  |  | 
AUUGUGAUAGCAGGAUAUUGUAUUGGUACAUGAGGAUCACCCAUGUUAAAAUCCUCUUGAUUUAGCAAGAAGGGCUCCAUGGCA | 21.8 | 18.3 |  |  | 
CAAUAACAGAAAGGAUAUGGGCUCGAUACAUGAGGAUCACCCAUGUCUCCGUCAACGCUCAGUGCCCAGAAGGUUCCGCAGAAU |  |  | 34 | 20.2 | 
CACAGGUCAGUAGGAUAUGCUACAUGAGGAUCACCCAUGUGGUGGUAUAUGCGUCUAGGCGCAAAGCAGAAGGACUUCCAGGUG | 42 | 146 |  |  | 
CACCCAACUAUACAUGAGGAUCACCCAUGUUGAAAGUGCAACAGAAGGCCCUACUAAUAUAGGAGGGAGGAUAUGUGAACCGAA |  |  | 62.5 | 11.4 | 
CACGCUCACCAGAAGGCAGAGCAUAAAUGACAUGAGGAUCACCCAUGUACGCAGGAGAUCGGGUCUGAGGAUAUGGCAAUAGGC |  |  | 21.4 | 20.5 | 
CAGACCCGGAAGAAGGAGGAGACAUAAACACGCCUAGGAUAUACGCCUGAAUAAACGUAAACAUGAGGAUCACCCAUGUCAAAC |  |  | 9.5 | 8.4 | 
CAGGAGCUAGAGAAGGAGGUUACGCCCACGGACCUAGGAUAUCUGUUCUGAGUUACAUGAGGAUCACCCAUGUGUCCGCGGUGG | 53.9 | 33 |  |  | 
CAUGAGAGAUUGUUUUGUGACUCUAACGAUACCAGAGUAGGACUUCUCCCUUGGCAGCGUGUGACAUGAGGAUCACCCAUGUCCA |  |  |  |  | apparent Kd (designed as: OFF switch for theophylline, no ligand): 10.6 nM; apparent Kd (ligand present: theophylline, designed as: OFF switch for theophylline): 11.7 nM
CCAAAAUCGAAGAAGGCUAUGCGUACCAAUCUUAGAGGAUAUUCGACCUUAGCUAACAUGAGGAUCACCCAUGUGGGAAACACG | 28 | 19.5 |  |  | 
CCAGUUACCAGAGGAUAUGAUUCCAGAGUUAAGGGUAUUCACAUGAGGAUCACCCAUGUGCUCCUUCAGAAGGCUGAUAACCCG | 39.8 | 49.4 |  |  | 
CCAUGGUUGACGGCCGCCACUCAUUAGUCUUUGAGGUUGGCACAUGAGGAUCACCCAUGUCUGCAGAGGACCGGGUCUCGCCACA |  |  |  |  | apparent Kd [5]: 44.3 nM; apparent Kd [6]: 44.2 nM
CCCAAUUUCCGAGAUAUGGGUCCAACUAAACGAGGACCGGUACGGCCGCCACUCGACUACAAACAUGAGGAUCACCCAUGUAAAG |  |  |  |  | apparent Kd (designed as: OFF switch for tryptophan, no ligand): 17 nM; apparent Kd (ligand present: tryptophan, designed as: OFF switch for tryptophan): 17.4 nM
CCGAACACUUAGAAGGAUUUAAUCUAUAAUUGAAUAGGAUAUAAGGCCUUACGUGCGAAUGAACACAUGAGGAUCACCCAUGUA | 15.1 | 12.6 |  |  | 
CCUCGAACGGCAGGAUAUAUUGGUCAAAAUUCUAUAGAAGGGCCUCUCCCUGGAACAUGAGGAUCACCCAUGUGCGCACUUGUG |  |  | 57.4 | 61.9 | 
CCUGACAUGAGGAUCACCCAUGUGUGAGCACGAGGACCGGUACGGCCGCCACUCGCGUUGCCGGCCGGACUAUCUGGCGAAGUCA |  |  |  |  | apparent Kd [5]: 32.9 nM; apparent Kd [6]: 35.1 nM
CGACGCUUAGGAUAUUGGUACACCUACAUGAGGAUCACCCAUGUGACUCCUUUACAAGGGCAAGAAGGAAGUUGGU | 110 | 221 |  |  | 
CGAUGACAUGAGGAUCACCCAUGUUGCGGUAUUCAAGGAUAUCCUGAGUUUUCAAGCAUUGGAGAAGGUGAUUUCG |  |  | 30.1 | 26.1 | 
CGGACCUGAGAGAAGGGCAGCCGACAUGAGGAUCACCCAUGUAAUCGAGGACCAUCCUCAUUUUUGCAGGAUAUCUAUUGUUAU | 35.4 | 37.3 |  |  | 
CGGUGGUGAGGAUAUCAAAUGUGGAAGGAGAAGACACCCAGUGAGAAGGCACAUGAGGAUCACCCAUGUACAGC | 10.7 | 6 |  |  | 
CGUACAAUUAAGAAGGGACAUUGCUAUAGACUGUCAGGAUAUUAUGUACAUGAGGAUCACCCAUGUAGUAGUCAAGGGUCGGAA | 16.7 | 61.7 |  |  | 
CGUUCAGAUCAUGAUAACAUGAGGAUCACCCAUGUGGAAUAAUAGGAUAUGGAGAACAAAAUUAACCAGAAGGAUUAUAACAAA |  |  | 70 | 44.9 | 
